Screens from PubChem BioAssay.
E-selectin induc – E-selectin induction on HUVECs; P16581; HUVEC E-selectin immunofluorescence imaging; normalized: neutral wells 0, TNF-alpha wells 100; activation, % at 7.58 µM; 260,000 compounds, 0.37% hits; AID 686992;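 active means mean E-selectin-positive cell signal at least 10% of the positive control, reached in at least 60% of replicates, without over 20% cell loss; inconclusive means no rule given, readout overlaps actives, possibly toxicity-flagged; inactive means the rest, including those meeting only one limit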
Target sequence (P16581 whole entry, looked up): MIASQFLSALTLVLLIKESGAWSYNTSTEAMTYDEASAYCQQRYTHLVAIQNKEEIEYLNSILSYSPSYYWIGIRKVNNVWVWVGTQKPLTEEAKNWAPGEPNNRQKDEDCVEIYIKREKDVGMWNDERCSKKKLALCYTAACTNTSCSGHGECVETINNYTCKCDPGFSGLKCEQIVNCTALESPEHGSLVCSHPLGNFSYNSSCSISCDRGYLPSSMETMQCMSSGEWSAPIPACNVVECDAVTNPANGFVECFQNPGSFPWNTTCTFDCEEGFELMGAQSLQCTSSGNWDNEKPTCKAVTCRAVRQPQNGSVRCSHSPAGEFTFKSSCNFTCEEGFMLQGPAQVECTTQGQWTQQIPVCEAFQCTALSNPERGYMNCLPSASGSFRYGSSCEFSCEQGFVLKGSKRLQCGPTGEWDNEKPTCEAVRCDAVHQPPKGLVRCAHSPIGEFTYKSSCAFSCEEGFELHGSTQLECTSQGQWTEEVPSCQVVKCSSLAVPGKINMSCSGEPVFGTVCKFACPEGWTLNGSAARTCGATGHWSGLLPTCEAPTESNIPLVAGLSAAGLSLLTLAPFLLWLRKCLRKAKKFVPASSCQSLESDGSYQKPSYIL
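material = human umbilical vein endothelial cells (HUVEC), E-selectin induction | quantity = 3,000 cells/well | medium = EGM-2 growth medium on 0.1% gelatin-coated wells | technique = immunofluorescence imaging | read-out basis = % PE-positive cells | control set = TNF-alpha positive control, DMSO neutral control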
XiGFP reactiv – activators of X-chromosome reactivation in mouse fibroblasts. XiGFP mouse fibroblasts, % GFP-positive cells imaging, 3 d; cells co-treated with 5-aza-dC sensitizer; scaled so ellipticine positive control = 100%. activation, % at 7.58 µM. 360,000 compounds, 0.055% hits;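 active means mean normalized replicate activation at least 10% and every replicate at or above 10%; inconclusive means only one of the two criteria met; inactive means mean below 10% and not all replicates reach 10%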;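 further: 0% = median of on-plate neutral control wells and 100% = ellipticine 6 µM median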
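Material: SV40-immortalized XiGFP fibroblast cells, line 68-5-11 | Buffer or medium: DMEM containing 5-aza-dC | Dosing: One concentration, pinned | Times: 3 d treatment, 15 min room-temperature fixation | Controls: Ellipticine 6 µM positive control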
An asterisk follows results filed as active; ? = inconclusive; . = no result shown; ! = a repeat was not active. Only a selection was taken, and hits are over-represented in it overall.

SMILES | E-selectin induc | XiGFP reactiv
CCOC(=O)C1(Cc2cccc(OC)c2)CCCN(Cc2cc(C(C)C)n[nH]2)C1 (centres undefined) | 28.1* | 0.0
CO[C@H]1CN(C)C(=O)c2ccc(NC(=O)C3CC3)cc2OC[C@H](C)N(C(=O)c2ccccc2)C[C@H]1C | -0.1 | -0.7
COC(=O)C1=C(C)NC(=O)/C1=C\c1cc(C)n(-c2ccccc2F)c1C | . | 0.2
CC(C)NC(=O)Nc1cccc2c1O[C@@H](CN(C)Cc1ccc(C(F)(F)F)cc1)[C@H](C)CN([C@H](C)CO)C2=O | 28.9* | -0.1
CCCCCNc1nc2sc3c(c2c(=O)n1-c1cccc(Cl)c1)CCN(C)C3 | 41.6* | 0.0
C[C@@H]1CN([C@@H](C)CO)C(=O)c2cc(NS(=O)(=O)c3cn(C)cn3)ccc2O[C@@H](C)CCCCO[C@@H]1CN(C)C(=O)Nc1ccccc1 | -0.2 | 0.0
CC(=O)N1CC(=O)N2[C@H](C1)[C@@H](c1ccc(C#CC(C)C)cc1)[C@@H]2CO | 0.3 | 0.6
CC(C)CCN1C(=O)c2cccc3c(N)ccc(c23)C1=O | 26.5* | 98.9*
O=C(Nc1ccc(Cl)c(Cl)c1)N[C@H]1CC[C@@H](CCn2cc(C3CCCC3)nn2)O[C@H]1CO | 0.0 | 0.3
COc1ccc(CN(C)C[C@@H]2Oc3ccc(NC(=O)Nc4ccc(C(F)(F)F)cc4)cc3C(=O)N([C@H](C)CO)C[C@@H]2C)cc1 | 0.0 | -0.1
C[C@@H]1CN([C@H](C)CO)C(=O)c2cc(-c3cccnc3)cnc2O[C@@H]1CN(C)C | 0.3 | -1.1
N#Cc1ccc(-c2ccc([C@H]3[C@@H](CO)N4C(=O)CN(C(=O)C5CCCC5)C[C@H]34)cc2)cc1 | 0.0 | -0.1
C[C@H](CO)N1C[C@H](C)[C@H](CN(C)C(=O)Nc2ccc3c(c2)OCO3)Oc2ccc(NC(=O)Nc3ccc4c(c3)OCO4)cc2CC1=O | 0.0 | 0.2
COC(=O)C1=C(C)NC(=O)/C1=C\N(C)C | 38.7* | 0.0
NC1=NC(=O)C(=Cc2ccccc2)S1 | 0.0 | -0.1
COc1ccccc1-c1c(C)nn2c(NCCN3CCCC3)cc(C)nc12 | 94.4* | 0.0
CCN1CCN(c2cc(C)c3cc(NC(=O)c4cccs4)ccc3n2)CC1 | -0.1 | 12.1*
O=C(C[C@H]1CC[C@@H]2[C@H](COC[C@@H](O)CN2CCC(F)(F)F)O1)NCc1ccc(Oc2ccccc2)cc1 | 0.0 | 0.5
Cn1c(=O)c([N+](=O)[O-])c(-n2ccnc2)c2ccccc21 | 4.1 | 0.1
C/C=C/c1cnc2c(c1)C(=O)N([C@H](C)CO)C[C@H](C)[C@H](CN(C)C(=O)Cc1ccccn1)O2 | -0.2 | -1.3
C[C@@H]1CN([C@H](C)CO)C(=O)c2cc(NC(=O)CCC(F)(F)F)ccc2O[C@@H]1CN(C)Cc1ccc(C(F)(F)F)cc1 | 52.2* | -0.1
C[C@@H]1CN([C@H](C)CO)C(=O)c2cc(NC(=O)C3CCCCC3)ccc2O[C@H]1CN(C)Cc1ccc2c(c1)OCO2 | -0.1 | 0.2
C[C@H](CO)N1C[C@H](C)[C@@H](CN(C)Cc2ccccc2)Oc2c(NC(=O)C3CC3)cccc2C1=O | 102.1*! | -0.1
CNC(=O)C[C@H]1CC[C@@H]2[C@@H](COc3ccc(NC(=O)c4cccc(F)c4)cc3C(=O)N2C)O1 | 0.1 | 0.1
CCOC(=O)Cn1c(=NC(=O)c2ccc([N+](=O)[O-])s2)sc2ccccc21 | 3.9 | 17.5*
SMILES | E-selectin induc | XiGFP reactiv
O=C(CCN1CCCCC1)NCC[C@@H]1CC[C@H](NS(=O)(=O)c2cccc(F)c2)[C@H](CO)O1 | -0.2 | -0.2
Cc1ccccc1/C=N/Nc1nc2ccccc2[nH]1 | . | 0.0
O=C(COc1ccc(Cl)cc1Cl)Nc1ccccc1F | 0.1 | 0.0
COc1ccc(S(=O)(=O)Nc2ccc3c(c2)CC(=O)N([C@@H](C)CO)C[C@H](C)[C@@H](CN(C)C(=O)NC2CCCCC2)O3)cc1 | 79.2* | 0.3
Nc1c(C(=O)Nc2ccc(S(=O)(=O)N3CCCC3)cc2)sc2nc3cc4c(cc3cc12)CCC4 | -1.1 | 63.2*
CC(C)NC(=O)Nc1cccc2c1O[C@@H](CN(C)Cc1ccc(Cl)c(Cl)c1)[C@H](C)CN([C@H](C)CO)C2=O | 12.5 | -0.1
CS(=O)(=O)c1ccccc1C(=O)N(CCc1ccccc1)Cc1ccccc1 | 12.1 | 0.0
C[C@@H]1CN([C@H](C)CO)C(=O)c2cc(/C=C/c3ccccc3)cnc2O[C@H]1CN(C)Cc1cncnc1 | -0.7 | 0.1
O=C(C[C@@H]1C=C[C@@H](NS(=O)(=O)c2ccc(F)cc2)[C@H](CO)O1)NCCc1ccncc1 | 0.0 | 0.0
